Experimental data: ChEMBL document CHEMBL3351227, “Solving the supply of resveratrol tetramers from Papua New Guinean rainforest anisoptera species that inhibit bacterial type III secretion systems” (J Nat Prod, 2014)
pIC50: −log10 of the molar value. Activity calls are given as the source filed them. The rule behind the calls is not given here.

Legend:
[1] = Inhibition of YopH in Yersinia pseudotuberculosis YPIII PIB102-Elux using p-nitrophenyl phosphate as substrate measured after 3 hrs 15 mins by phosphatase enzyme assay
In short: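 Same YopE-reporter culture and incubation, with Ca2+-depleted BHI and compounds at 10–100 μM. Before decanal addition, an aliquot went into pNPP (12.5 mM in 20 mM MES pH 5.0, 0.8 mM DTT). This was incubated 15 min at 37 °C, stopped with NaOH and read at 405 nm. IC50 was interpolated from dose–response curves. Bacteria in BHI with 2.5 mM Ca2+ were the negative control.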

[2] = Inhibition of YopE in Yersinia pseudotuberculosis YPIII PIB102-Elux measured after 3 hrs 15 mins by luminescent reporter-gene assay
In short: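 Strain was grown on LB agar with 25 μg/mL chloramphenicol for 48 h at 26 °C, then in BHI with chloramphenicol for 12−16 h at 26 °C. It was diluted to OD620 0.2, then 1 in 4 into Ca2+-depleted BHI (5 mM EGTA, 20 mM MgCl2). Compounds were tested at 10–100 μM. Incubation was 1 h at 26 °C, 3 h at 37 °C, then 15 min at 26 °C. Luminescence was read after adding 0.1% decanal, and IC50 was interpolated from dose–response.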

[3] = tested on: Yersinia pseudotuberculosis YPIII; assay: Antimicrobial activity against Yersinia pseudotuberculosis YPIII PIB102-Elux at 364 uM by spectrophotometry; format: functional

Row | SMILES | pIC50 [1] | pIC50 [2] | Activity [3]
1 | Oc1ccc([C@@H]2c3c(O)cc(O)cc3[C@@H]3c4c(cc(O)cc4[C@H]2[C@@H]2c4cc(O)cc5c4[C@@H](c4cc(O)cc(O)c4[C@H]2c2ccc(O)cc2)[C@H](c2ccc(O)cc2)O5)O[C@H]3c2ccc(O)cc2)cc1 | 5.54 | 5.06 | inactive
2 | CN[C@@H]1[C@H](O[C@H]2[C@H](O[C@H]3[C@H](O)[C@@H](O)[C@H](N=C(N)N)[C@@H](O)[C@@H]3N=C(N)N)O[C@@H](C)[C@]2(O)C=O)O[C@@H](CO)[C@H](O)[C@H]1O [STREPTOMYCIN] | 4.51 | 4.42 | –
3 | OC[C@H]1O[C@@H](Oc2cc3c4c(c2)[C@@H]([C@@H]2c5cc(O)cc6c5[C@@H](c5cc(O)cc(O)c5[C@H]2c2ccc(O)cc2)[C@H](c2ccc(O)cc2)O6)[C@H](c2ccc(O)cc2)c2c(O)cc(O)cc2[C@H]4[C@H](c2ccc(O)cc2)O3)[C@H](O)[C@@H](O)[C@@H]1O [VATALBINOSIDE A] | 5.35 | 4.90 | inactive
4 | Oc1ccc([C@@H]2c3c(O)cc(O)cc3[C@@H]3c4c(cc(O)c5c4[C@@H]2[C@H](c2ccc(O)cc2)[C@H]5c2cc(O)cc4c2[C@@H](c2cc(O)cc(O)c2)[C@H](c2ccc(O)cc2)O4)O[C@H]3c2ccc(O)cc2)cc1 [Vaticanol B] | 5.48 | 5.00 | –
